This is an account of results in the RNAGym collection of RNA variant scans (doi:10.1126/science.aae0568).

This sample holds only a part of the variants without activity.

The labels stand for the following.
B1: tRNA (parent)
chain: GUUCCGUUGGCGUAAUGGUAACGCGUCUCCCUCCUAAGGAGAAGACUGCGGGUUCGAGUCCCGUACGGAACG

The data set covers variants of B1. The data set is described as follows: yeast fitness relative to wild type (ratio to wild type); higher = fitter; tRNA-Arg(CCU), competitive growth, 37 C, YPD. The method in brief:
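Variants of the tRNA-Arg(CCU) gene, chemically synthesised with a 3% per-site mutation rate at 69 sites, were placed at the native genomic locus in Saccharomyces cerevisiae. The pooled strains were competed in YPD at 37°C for 24 hours in six parallel replicates. Gene amplicons from the start population and from each end population were read by 100-nucleotide paired-end sequencing. Darwinian fitness relative to wild type came from changes in genotype frequencies; genotypes needed ≥ 100 starting reads, and estimates < 0.5 were set to 0.5.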
On to GUUCCGGUGGCGUAAUGGUAACGCGUCUCCCUCCUAAGGUGAUAUCUGCGGGAUCGAGUCCCGUACGGAACG, for which the yeast fitness worked out at 0.61. Turning to GUUCCGUUGGCAUAAUGGUAACGCGUCUCCCUCCUGAGGAGAAGACUGCGGGUUUGAGUCCCGUACGGUACG, the yeast fitness was at most 0.5. As for GUGCCGUUGGCCUAAUGGUAACGCGUCUCCCUCCUAAGGAGUAGACUGCGGGUUCGAGUCCCGUACCGAACG, the figure is at most 0.5; as for GUUCCGUUGGCGUAAUGGUAACGCGUCUCCCUCCCAAGGAGAAGACUGCGGCUUCGAGUCCCGUACGGAACG, at most 0.5. Then GUUCAGUUGGCGUAAUGGUGACGCGUCUCCCUCCGAAGGAAAAGACUGCGGGUUCAAGUCCCGUACGGACCG, with at most 0.5; and GUUCCGUUGGCGUAAUGGUAACGCGUCUCCCUCCUAAAGAGAACACUGCGGGUUCGAGUCCCGUACGGAACG, with 0.712. Turning to GUUCCGUUGGCGUAAUGGUCACGCGUCUGCCUCCUAAGGAGAAGACUGCGGGUUCGUGUCCCGUACGGAACG, the yeast fitness was at most 0.5.

Consider GUACCGUUGGCGUAAGGGUAACGCGUCUCCCUCCUAAGGAGAAGAUUGCGGGUACGAGUCCCGUACGGAACG, for which the yeast fitness was at most 0.5. As for GUUCCGUGGGCGUAUUGGUAACGCGUCUCCCUCCUAAGGAGAAGACUGCGGGUUCGAGUCCCGUACGGAACG, the figure is at most 0.5; as for GUUCCGAUGGCGUAAUGGUGACGCGUCUCCCUCCUAAGGAGAAGACUGGGGGUUCGAGUCCCGUACAGAACG, at most 0.5; as for GUUCUGUUGGCGUAAUGGUAACGUGUCUCCCUCCUAAGGAGCAGACUGCGGGUUCGUGUCCAGUACGGAACG, at most 0.5.

For the variant GUUCUGUUGGCGGACUGGUAACGCGUCUCCCUCCUAAGGAGAAGACUGCGGGUUCGAGUCCCGUACGGAACG, the yeast fitness was determined as 0.509. Then GUUCCGUUGGCGUUAUGGUAACACGUCUCCCUCCUAAGGAGAAGACUGCGGGUUCGAGUCCCGUACGGAACG, with at most 0.5; and GUUCCGAUGGCGUAAUGGUAACGCGUCUCCCUCCUACGGAGACGACUGCGGGUUCGAGUCCCGUGCGGAACG, with at most 0.5; and GUUCCGUUGGCGUAAUGGUAACGCGUCUCCCUCCUAACGAGAAGACUGCGGGUUGGAGUCCCGUACGGAACG, with 0.617. Then GUUCUGUUGGCGAAAUGGUAACGCGUCUCCCUCCUAAGGAGAGGGCUGCGGGUUCGAGUCCGGUACGGAACG, with at most 0.5; and GUUCCGUUGGCGUAAUGGUAACGCGUCUCCCUCCUAAGGAGACGACUACGGGUUCGAGUCCCGUACGGACCG, with 1.13; and GUUCCGUUGACGUAAUGGUAACGCGUCUCCCUCCUAAGGAGAGGACUGCGGCCUCGAGUCCCCUACGGAACG, with at most 0.5.

On to GUUCCGUUGGCGUAAUGGUAACGCGUCUCCCUCCUAAGCAGCAGACUGCGGGUUCGAGUCCCGUACGGAACG, for which the yeast fitness is 0.687. As to GUUCCGUUGGCGUAAUGGUAACGCGUCUCCCUCCUAAGGAGCAGACUGCGAGUUCGAGUCCCGUUCGAAACG, the yeast fitness was at most 0.5. As for GUUCCGUUGGCGUUAUGGUAACGCGUCUCACUCCUAAGGAAAAGACUGCGGGUUCCAGUCCCGUACGGAACG, the figure is at most 0.5. On to GUUCCGUUGGCGUAAUGGUAACGCGUGUCCUUCCUAAGGAGAAGACUGCGGGUUCGAGUCCCGUACGAAACG, for which the yeast fitness is at most 0.5. Take GUUCGGUUGGCGUAAUAGUAACGCGUCUCCCUCCUACGGAGAAGACUGCGGGUUCGAGUCCCGUCCGGAACG: the yeast fitness stood at 0.588. Then GUUCCGUUGGCGUAUUGGUAACCCGUCUUCCUCCUAAGGAGAAGACUGCAGGUUCGAGUCCCGUACGGAACG, with 0.616; and GUUCCGUUGGCGUAAUGGUAACGCGUCUCCCUCCUAAGGAGAAGACUGCGAGUUUGAGUCCCGUACGGAACG, with 0.633. As for GUUCCGUUGGCGUAAUGGUAACCCGUCUCCCUCCUAAGGAGAAGCCUGCGGGUUCGAGUCCCGUAGGGAACG, the figure is at most 0.5; as for GUUCCGUUGGCGUAAUAGUAACGCGUCUCCCUCCUAAGGAGAAAACUGCGGGUUCGAGUCCCGUACGGACCG, at most 0.5.

Take GUUCCGUUGGCGCAAUGGUAACGCGUCUCCCUCCUGAGGCGAAGACUGCGGGUUCGAGUCCCGUACGGAACG: the yeast fitness was 0.61.

As for GUUAAGUUGGCGUAAUGGUAACGCGUCUGCCUCCUAACGAGAAGACUGCGGGUUCGAGUCCCGUUCGGAACG, the yeast fitness was at most 0.5. Consider GUUCCGUUGGCGUAAUGGUAACGCGUCUCCCUCCUAAGGAGAAGACUGCGGCUUCGAGUACCGUACGGAACG, for which the yeast fitness is 0.641.

In the case of GUUCCGUUGGCGUAAUGGUACCGCGUCUUCCUCCUAAGGAGAAGACUGCGGGUUCGAGUCCCGUACGGAACG, the yeast fitness was found to be 0.824.

Regarding GUUCCGUUGGCGUAAUGGUAAAGCGUCUCCCUCCUAAGGAGAAGACAACGGGUUCGAGUCCCGUACGGAACG, the yeast fitness was found to be 0.505. As for GUUCCGUUAGCGUAAUGGUAACGCGUCUUCUUCCUAAGGAGUAGACUGCGGGUUCGAGUCCCGUACGGAACG, the figure is 0.615. As for GUUCCGUUGGCGUAAUGGUAACGCGUCUCCCUCCUAGGGAGAAGACUGAGGGUUCGAGUCCCGUACGGAACG, the figure is 0.546; as for GUUCCGUUGGCGUAAUAGUAACGCGUCUCCCUCCUAAGGAGAAGACUGCGGGUUCGAGUACCGUACGGAACG, at most 0.5. As for GUUCCGUUGGCGUAAUGGUAACGCGUCUCCGUCCUAAGGAGAAGACUGCGGGAUCGAGUCCCGUACGGAACG, the figure is 0.694; as for GUUCCGUUGGCGUAGUGGUAACGCGUCUCCCUCCUAAGGAGAAGACCGCGGGUUCGAGUCCCGUACGGCACG, 0.754; as for GUUCCGUUGGCGUAAUGGUACCGCGUCUACCUCCUAAGGAGAAGACUGCGGCUUCGAGUCCCGUACGGAACG, 0.566.
